High-throughput results (PubChem)
RanGTP-Impb inh: inhibitors of RanGTP-importin-beta interaction, primary screen, biochemical, FRET, CFP-Ran, YFP-importin-beta, homogeneous; cell-free CFP-Ran/YFP-importin-beta FRET ratio; inhibition, % (no concentration beside the values); 1.1% of 300,000 active;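 active means more than half of the replicate wells show a fall in the fluorescence ratio signal beyond about 16%, limit read from the data, passing the limit was not always enough; inconclusive means exactly half of the replicate wells pass the set limit; inactive means fewer than half of replicates pass the limit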
Runt-CBFb FRET: Runt domain-CBFb interaction inhibition | Q01196+Q13951 | Cerulean-Runt/Venus-CBFb FRET ratio 530/480, 1 h | inhibition, % at 20 µM | 0.46% of 220,000 active;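 active means inhibition over about 50% at 20 µM in the single-dose screen, limit read from the data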
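Buffer or medium: Tris pH 7.5 buffer with BSA. Assay system: Cerulean-labeled Runt domain protein. Amount: each fluorescent fusion protein 100 nM. Read-out basis: loss of energy transfer signal. Incubation: 1 h compound exposure, room temperature. Probe or stimulus: Venus-CBFb binding partner, 100 nM. Detection: FRET, excitation 422 nm, emission at 530 and 480 nm.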
14-3-3 Bad PPI: disrupts binding of bovine 14-3-3 zeta to phospho-Bad peptide | TR-FRET 14-3-3zeta/Dy647-pBad peptide displacement, 1 h | AID 781 | inhibition, % at 21.7 µM | 0.71% of 220,000 active;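 active means inhibition above about 70%, limit read from the data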
Target sequence (P63103 whole entry, looked up): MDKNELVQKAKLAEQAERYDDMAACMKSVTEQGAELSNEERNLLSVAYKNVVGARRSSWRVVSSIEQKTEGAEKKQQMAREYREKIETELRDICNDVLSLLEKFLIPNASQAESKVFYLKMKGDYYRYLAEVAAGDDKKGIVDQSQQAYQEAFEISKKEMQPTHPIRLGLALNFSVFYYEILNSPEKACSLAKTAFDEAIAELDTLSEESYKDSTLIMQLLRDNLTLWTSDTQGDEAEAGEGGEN
TbHK1 inh: T. brucei hexokinase 1 inhibition | inhibition, % at 10 µM | AID 1430 | recombinant TbHK1, G6PDH-coupled NADH A340 | 0.11% of 220,000 active;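 active means inhibition of 50% or more in the single-dose primary screen; inactive means inhibition below 50%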
Hck Nef HTS: inhibitors of human Hck kinase activated by Nef. 0.68% of 220,000 active. AID 463187. P08631. inhibition, % at 20 µM. Recombinant Hck-YEEI plus Nef, Z-Lyte FRET kinase assay;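 active means Hck-Nef kinase inhibition above about 50%, limit read from the data; inactive means inhibition below that limit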
Runt-SMMHC FRET: Runt domain-CBFb-SMMHC interaction inhibition; 0.74% of 220,000 active; Q01196+Q13951; Cerulean-Runt/Venus-CBFb-SMMHC FRET ratio 530/480, 1 h; inhibition, % at 20 µM;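 active means mean inhibition across duplicate retests at 20 µM reaching about 50%, limit read from the data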;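 further: inhibitors lower the FRET ratio by blocking Runt binding to CBFb-SMMHC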
Hits are given with their value; [ ] = another dose, or the depositor's remark. Sampled rows, rich in hits. Any-hit rate of the full collection: about 2.2%.

`CN1CCc2c(sc3c2C(=O)NC(c2ccccc2)N3)C1` (stereo not given) gave RanGTP-Impb inh inactive, Runt-CBFb FRET 106.2, 14-3-3 Bad PPI inactive, TbHK1 inh inactive, Hck Nef HTS inactive and Runt-SMMHC FRET 76.0.
COc1cc(C(=O)Nc2sc3c(c2C#N)CCN(C(C)=O)C3)cc(OC)c1OC was read as RanGTP-Impb inh 38, Runt-CBFb FRET inactive, 14-3-3 Bad PPI inactive, TbHK1 inh inactive, Hck Nef HTS inactive and Runt-SMMHC FRET 79.
`CCOC(=O)N1CCC(NC(=O)c2csc3c2CCCC3)CC1` gave RanGTP-Impb inh inactive, Runt-CBFb FRET inactive, 14-3-3 Bad PPI inactive, TbHK1 inh inactive, Hck Nef HTS inactive and Runt-SMMHC FRET inactive.
`Cc1occc1-c1nnc(SCC(=O)Nc2ccccc2-c2ccccc2)n1C` gave RanGTP-Impb inh inactive, Runt-CBFb FRET inactive, 14-3-3 Bad PPI inactive, TbHK1 inh inactive, Hck Nef HTS inactive and Runt-SMMHC FRET inactive.
For Cc1ccc(N2CC(C(=O)NCCS(=O)(=O)N3CCN(c4ccccc4)CC3)CC2=O)cc1C (stereo not given) the results were RanGTP-Impb inh inactive.
O=S(=O)(c1cccs1)N1CCN(c2ccnc3cc(Cl)ccc23)CC1 was read as RanGTP-Impb inh inactive, Runt-CBFb FRET inactive, 14-3-3 Bad PPI inactive, TbHK1 inh inactive, Hck Nef HTS inactive and Runt-SMMHC FRET inactive.
Screening CC(C)N1CCc2c(sc(NC(=O)c3ccc(S(=O)(=O)N4CCOCC4)cc3)c2C#N)C1 returned RanGTP-Impb inh 43, Runt-CBFb FRET inactive, 14-3-3 Bad PPI inactive, TbHK1 inh inactive, Hck Nef HTS inactive and Runt-SMMHC FRET inactive.
CCN(CC)C(=O)CSc1nc2c(sc(=S)n2-c2ccc(C)cc2C)c(=O)[nH]1 was read as RanGTP-Impb inh inactive.
For CCOC(=O)c1[nH]c2ccccc2c1NC(=S)Nc1ccccc1C the results were RanGTP-Impb inh inactive, Runt-CBFb FRET inactive, 14-3-3 Bad PPI inactive, TbHK1 inh inactive, Hck Nef HTS inactive and Runt-SMMHC FRET inactive.
For CCOCCCNC(=S)N1CCCN(c2nc3c(C)c(C)ccc3cc2C#N)CC1 the results were RanGTP-Impb inh 51, 14-3-3 Bad PPI inactive, TbHK1 inh inactive and Hck Nef HTS inactive.
For CCc1nnc(NS(=O)(=O)c2ccc(NC(=O)Nc3ccc(OC)cc3)cc2)s1 the results were RanGTP-Impb inh inactive.
Nc1c(/C=C2\C=Nc3ccccc32)c(=O)nc2sc(CC(=O)N3CCOCC3)nn12 was read as RanGTP-Impb inh 20.
`C=CCNc1nc(N2CCOCC2)c(C#N)c2c1CN(C)CC2` gave RanGTP-Impb inh 95.7, Runt-CBFb FRET inactive, 14-3-3 Bad PPI inactive, TbHK1 inh inactive, Hck Nef HTS inactive and Runt-SMMHC FRET 54.7.
O=c1nc(-c2ccccc2)n(-c2ccccc2)[nH]1 was read as RanGTP-Impb inh inactive, Runt-CBFb FRET inactive, 14-3-3 Bad PPI inactive, TbHK1 inh inactive, Hck Nef HTS inactive and Runt-SMMHC FRET inactive.
For COCCn1nnnc1CN1CCOCC1 the results were RanGTP-Impb inh inactive, Runt-CBFb FRET inactive, 14-3-3 Bad PPI 75, TbHK1 inh inactive, Hck Nef HTS inactive and Runt-SMMHC FRET inactive.
`O=C(O)c1cccc(S(=O)(=O)Nc2ccc3[nH]c(=O)[nH]c3c2)c1` gave RanGTP-Impb inh 16, Runt-CBFb FRET inactive, 14-3-3 Bad PPI inactive, TbHK1 inh inactive, Hck Nef HTS inactive and Runt-SMMHC FRET inactive.
`O=C1OC(c2cccs2)=N/C1=C/c1ccc(-c2cccc(C(=O)O)c2)o1` gave Runt-CBFb FRET inactive, 14-3-3 Bad PPI 76, TbHK1 inh inactive, Hck Nef HTS 116 and Runt-SMMHC FRET inactive.
For CN(C)c1nc2ccccc2c(N)c1-c1ccccc1 the results were Runt-CBFb FRET inactive, 14-3-3 Bad PPI 77, TbHK1 inh inactive, Hck Nef HTS inactive and Runt-SMMHC FRET inactive.
`Cn1cccc1/C=C(/C#N)C(N)=S` gave RanGTP-Impb inh inactive, Runt-CBFb FRET inactive, 14-3-3 Bad PPI inactive, TbHK1 inh inactive, Hck Nef HTS inactive and Runt-SMMHC FRET inactive.
`Cc1c(CN2CCc3c([nH]c4ccccc34)C2CC(C)C)cnn1C` (stereo not given) gave RanGTP-Impb inh 34.6, Runt-CBFb FRET inactive, 14-3-3 Bad PPI inactive, TbHK1 inh inactive, Hck Nef HTS inactive and Runt-SMMHC FRET inactive.
For CCOC(=O)N1CCN(Cc2cc(Cl)c3cccnc3c2O)CC1 the results were RanGTP-Impb inh 44.4, Runt-CBFb FRET inactive, 14-3-3 Bad PPI inactive, TbHK1 inh inactive, Hck Nef HTS inactive and Runt-SMMHC FRET inactive.
CC(=O)Oc1cc(OC(C)=O)c2c(C)cc(=O)oc2c1 was read as RanGTP-Impb inh inconclusive, Runt-CBFb FRET inactive, 14-3-3 Bad PPI inactive, TbHK1 inh inactive, Hck Nef HTS inactive and Runt-SMMHC FRET inactive.
`Cc1c(O)ccc2c3c(c(=O)oc12)CCCC3` gave Runt-CBFb FRET 75.4, 14-3-3 Bad PPI inactive, TbHK1 inh inactive, Hck Nef HTS inactive and Runt-SMMHC FRET 90.4.
Screening CCCC(=O)Nc1nn(CC(C)C)c2nc3cc(C)ccc3cc12 returned RanGTP-Impb inh 28.
Screening C/C=C(\C)CN1CCN(c2ccccc2)CC1 returned RanGTP-Impb inh inactive, Runt-CBFb FRET inactive, 14-3-3 Bad PPI 73.7, TbHK1 inh inactive, Hck Nef HTS inactive and Runt-SMMHC FRET inactive.
COc1ccc(-c2nnc(-c3cc4ccccc4oc3=O)o2)cc1 was read as RanGTP-Impb inh inactive, Runt-CBFb FRET inactive, 14-3-3 Bad PPI inactive, TbHK1 inh inactive, Hck Nef HTS inactive and Runt-SMMHC FRET inactive.
`CCOCCCNc1nc2nc3ccc(C)cn3c(=O)c2cc1C(=O)NCC1CCCO1` (stereo not given) gave RanGTP-Impb inh inactive, 14-3-3 Bad PPI inactive, TbHK1 inh inactive and Hck Nef HTS 198.7.
`CCCN(C(=O)c1cccc(-n2cccc2)c1)c1c(N)n(Cc2ccccc2)c(=O)[nH]c1=O` gave RanGTP-Impb inh inactive.
`O=C(O)c1ccccc1C(=O)N(c1ccccc1)c1ccccc1` gave RanGTP-Impb inh 30.7.
For Cc1ccc(NC(=S)N2CCN(S(=O)(=O)c3c(F)cccc3F)CC2)cc1C the results were RanGTP-Impb inh inactive, Runt-CBFb FRET inactive, 14-3-3 Bad PPI inactive, TbHK1 inh inactive, Hck Nef HTS inactive and Runt-SMMHC FRET inactive.
